Blank lines part the entries; values can stand above or below the compound they belong to. Calls of active or inactive are those of the source. No cut-off for these calls is given here.
How the values were obtained:
[1] = system: MG-63; test: Antiproliferative activity against human MG63 cells after 3 days by MTT assay; type: functional, cell-based; settings: MG-63, 72 h
How it was run: (§1)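 Osteosarcoma cells were seeded at 4000 per well 6 h before treatment in medium with 10% FBS, penicillin/streptomycin and 2 mM glutamine, at 37 °C and 5% CO2. Compounds came from 40 mM DMSO stocks and were tested at 3–200 µM for 3 days. MTT was added for 2 h and formazan dissolved in 50% DMF/20% SDS pH 4.7 for 16 h. A570 was read versus untreated control; IC50 calculated. Three independent experiments in triplicate.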

[2] = system: HOS-TE85; test: Antiproliferative activity against human HOSTE85 cells after 3 days by MTT assay; type: functional, cell-based; settings: HOS-TE85, 72 h; how it was run: as §1
[3] = system: K562; test: Antiproliferative activity against human K562 cells after 3 days by MTT assay; type: functional, cell-based
How it was run: (§2)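 K562 leukemia cells were seeded at 20000 cells per mL in medium with 10% FBS, penicillin/streptomycin and 2 mM glutamine, at 37 °C and 5% CO2. Compounds were diluted from 40 mM DMSO stocks and applied at 3–200 µM for 3 days. MTT was added for 2 h, then lysis in 50% DMF/20% SDS pH 4.7 for 16 h, and A570 read. Proliferation was expressed as % of untreated cells; IC50 calculated. Three independent experiments in triplicate.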

[4] = Antioxidant activity assessed as DPPH free radical scavenging at 1.15 x 10^-6mol/L after 10 mins by UV-vis spectrophotometric analysis relative to control; type: functional
How it was run: (§3)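 Ethanolic DPPH was added to the compound in ethanol at the stated concentration, within a five-level series of 1.15 × 10^-6 to 9.10 × 10^-6 mol L^-1. After 10 min in the dark, absorbance was read at 517 nm against absolute ethanol. Scavenging was expressed as RSA% = [(A0 − Ai)/A0] × 100, with A0 the absorbance without compound. BHT served as reference. Triplicate.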

[5] = Antioxidant activity assessed as DPPH free radical scavenging at 2.45 x 10^-6mol/L after 10 mins by UV-vis spectrophotometric analysis relative to control; type: functional; how it was run: as §3
[6] = Antioxidant activity assessed as DPPH free radical scavenging at 4 x 10^-6mol/L after 10 mins by UV-vis spectrophotometric analysis relative to control; type: functional; how it was run: as §3
[7] = Antioxidant activity assessed as DPPH free radical scavenging at 6.25 x 10^-6mol/L after 10 mins by UV-vis spectrophotometric analysis relative to control; type: functional; how it was run: as §3
[8] = Antioxidant activity assessed as DPPH free radical scavenging at 9.10 x 10^-6mol/L after 10 mins by UV-vis spectrophotometric analysis relative to control; type: functional; how it was run: as §3
[9] = Antioxidant activity assessed as DPPH free radical scavenging after 10 mins by UV-vis spectrophotometric analysis; type: functional
How it was run: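 DPPH and test compound mixed in ethanol at five concentrations, 1.15 × 10^-6 to 9.10 × 10^-6 mol L^-1. After 10 min in the dark, absorbance at 517 nm was read against ethanol blank. RSA% = [(A0 − Ai)/A0] × 100. EC50 (concentration giving 50% radical inhibition) was derived from the RSA% values. BHT was the reference over the same range. Triplicate.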

[10] = system: MG-63; test: Antiproliferative activity against human MG63 cells at 3 to 200 uM after 3 days by MTT assay; type: functional, cell-based; how it was run: as §1
[11] = system: HOS-TE85; test: Antiproliferative activity against human HOSTE85 cells at 3 to 200 uM after 3 days by MTT assay; type: functional, cell-based; how it was run: as §1
[12] = system: K562; test: Antiproliferative activity against human K562 cells at 3 to 200 uM after 3 days by MTT assay; type: functional, cell-based; how it was run: as §2

Compound: O=C1Nc2ccccc2/C1=[N+](\[O-])Cc1ccccc1
IC50 [1]: 77000 nM | IC50 [2]: 32000 nM | Activity [3]: inactive | Activity [4]: 1.1% | Activity [5]: 1.1% | Activity [6]: 1.2% | Activity [7]: 1.2% | Activity [8]: 78% | EC50 [9]: 1800 nM

Compound: C/[N+]([O-])=C1\CCc2ccccc21
Activity [3]: inactive | Activity [10]: inactive | Activity [11]: inactive | Activity [12]: inactive | Activity [6]: 1.1% | Activity [7]: 60% | Activity [8]: 78% | EC50 [9]: 1300 nM

Compound: C/[N+]([O-])=C1\CCc2cc(F)ccc21
Activity [3]: inactive | Activity [10]: inactive | Activity [11]: inactive | Activity [12]: inactive | Activity [6]: 1.1% | Activity [7]: 1.2% | Activity [8]: 79% | EC50 [9]: 1800 nM

Compound: C/[N+]([O-])=C1\C(=O)Nc2ccc([N+](=O)[O-])cc21
IC50 [2]: 32000 nM | Activity [3]: inactive | Activity [6]: 1.1% | Activity [7]: 72% | Activity [8]: 79% | EC50 [9]: 1200 nM

Second part, led by results:

EC50 [9]: 1300 nM
Compound: O=C1Nc2ccccc2/C1=[N+](\[O-])c1ccccc1
Activity [3]: inactive | Activity [10]: inactive | Activity [11]: inactive | Activity [12]: inactive | Activity [4]: 1.1% | Activity [5]: 1.2% | Activity [6]: 1.2% | Activity [7]: 69% | Activity [8]: 80%

EC50 [9]: 1000 nM
Compound: O=C1Nc2ccc([N+](=O)[O-])cc2/C1=[N+](\[O-])Cc1ccccc1
IC50 [1]: 77000 nM | IC50 [2]: 32000 nM | Activity [3]: inactive | Activity [6]: 60% | Activity [7]: 67% | Activity [8]: 80%

EC50 [9]: 1200 nM
Compound: [O-]/[N+](Cc1ccccc1)=C1/CCc2ccccc21
Activity [3]: inactive | Activity [10]: inactive | Activity [11]: inactive | Activity [12]: inactive | Activity [4]: 1.1% | Activity [5]: 1.2% | Activity [6]: 1.3% | Activity [7]: 70% | Activity [8]: 79%

EC50 [9]: 3800 nM
Compound: Cc1cc(C(C)(C)C)c(O)c(C(C)(C)C)c1 [BUTYLATED HYDROXYTOLUENE]
Activity [5]: 4.6% | Activity [6]: 11.7% | Activity [7]: 23% | Activity [8]: 27%

IC50 ([3]; K562, 72 h): 78000 nM | EC50 [9]: 600 nM
Compound: CN1C(=O)/C(=[N+](/[O-])Cc2ccccc2)c2ccccc21
IC50 [1]: 77000 nM | Activity [4]: 1.2% | Activity [5]: 60% | Activity [6]: 68% | Activity [7]: 70% | Activity [8]: 79%

Reference: ChEMBL document CHEMBL4257474, “Antiproliferative activity of novel isatinyl/indanyl nitrones (INs) as potential spin trapping agents of free radical intermediates” (Medchemcomm, 2018)
